Experimental data: ChEMBL document CHEMBL4613269, “2-((4-Arylpiperazin-1-yl)methyl)benzonitrile Derivatives as Orally Available Inhibitors of Hepatitis C Virus with a Novel Mechanism of Action” (J Med Chem, 2020)
The source made the active and inactive calls. The rule behind the calls is not given here.

Assays:
[1] = Cytotoxicity in African green monkey Vero cells assessed as reduction in cell viability; assay type: cell-based; settings: chlorocebus sabaeus
[2] = Tmax in Sprague-Dawley rat at 15 mg/kg, po measured after 0.08 to 72 hrs post dose by LC-MS/MS analysis; assay type: ADME, organism-based; settings: in vivo
[3] = Drug level in Sprague-Dawley rat at 15 mg/kg, po measured after 24 hrs post dose by LC-MS/MS analysis; assay type: ADME, organism-based; settings: in vivo, read-out: Drug uptake
In short: (§1)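 Single dose to fasted (12 h) animals: oral gavage 15 mg/kg as suspension in 0.5% CMC-Na, or iv 5 mg/kg dissolved in citric acid buffer pH 5.0 with 2.5% DMSO. Jugular vein blood on heparin at 0.08 (iv only) to 72 h. Plasma assayed by LC-MS/MS; parameters from noncompartmental analysis.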

[4] = Clearance in beagle dog at 5 mg/kg, iv measured after 0.08 to 72 hrs post dose by LC-MS/MS analysis; assay type: ADME, organism-based, Canis lupus familiaris; settings: in vivo; in short: as §1
[5] = tested on: Hepatitis C virus; assay: Antiviral activity against HCV GS4.3 infected in human Huh7.5 cells assessed as reduction in viral replication at 1 uM simultaneously treated with viral infection for 15 mins to 2 hrs and measured after 72 hrs by In-Cell Western assay; assay type: functional, organism-based; settings: Hepacivirus hominis
In short: (§2)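 Huh7.5 cells infected with HCV while incubated with compound, either for 4 h across a concentration series or at 1.0 µM for varied times down to 15 min. Supernatant then replaced with fresh medium. Intracellular Core protein measured by In-Cell Western at 72 h.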

[6] = Oral bioavailability in Sprague-Dawley rat at 5 mg/kg measured after 0.08 to 72 hrs after dose by LC-MS/MS analysis; assay type: ADME, organism-based; settings: in vivo
[7] = tested on: Hepatitis C virus; assay: Antiviral activity against HCV J6/JFH/JC1 infected in human Huh7.5 cells incubated for 72 hrs by In-Cell Western assay; assay type: functional, organism-based, Hepacivirus hominis; settings: J6/JFH/JC1, Huh7.5, 72 h
In short: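 Huh7.5 cells infected with HCVcc (MOI 0.1) and treated with compound at the same time for 72 h. Cells fixed with PFA, permeabilized, then stained for HCV Core and GAPDH with IR-dye secondaries. Core signal normalized to GAPDH. Eight-step 1:5 dilutions in triplicate; EC50 by Reed & Muench; mean of three experiments.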

[8] = tested on: Hepatitis C virus; assay: Antiviral activity against HCV GS4.3 infected in human Huh7.5 cells assessed as reduction in viral NS3 protein levels at 0.2 to 5 uM incubated for 72 hrs by Western blot assay; assay type: functional, organism-based; settings: Hepacivirus hominis
[9] = tested on: Hepatitis C virus; assay: Antiviral activity against HCV expressing NS3 A156T mutant by qRT-PCR analysis based by Reed-Muench method; assay type: functional, organism-based, Hepacivirus hominis
In short: (§3)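 Huh7.5 cells seeded at 3×10^4/cm², infected 24 h later with wild-type or mutant HCV stock while compound or solvent was added at the same time. Intracellular HCV RNA measured by qRT-PCR at 72 h, normalised to GAPDH, 2^-ΔCT method. EC50 by Reed & Muench from eight-step 1:5 serial dilutions, triplicate wells.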

[10] = Cytotoxicity in African green monkey Vero E6 cells assessed as reduction in cell viability; assay type: cell-based, Vero C1008; settings: chlorocebus sabaeus
[11] = Toxicity in Kunming mouse at 250 to 1000 mg/kg dosed via single oral gavage and measured on day 7 post treatment; assay type: organism-based; settings: in vivo
In short: (§4)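 Kunming mice, 4 groups of n = 6 (3 male, 3 female). Fasted from 12 h before to 1 h after dosing. Single oral gavage of 250, 500 or 1000 mg/kg suspended in 0.5% CMC-Na, or vehicle alone. Followed for 7 days: survival, body weight before and at day 7. Day-7 blood taken for AST, ALT, urea nitrogen and creatinine.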

[12] = Clearance in Sprague-Dawley rat at 5 mg/kg, iv measured after 0.08 to 72 hrs post dose by LC-MS/MS analysis; assay type: ADME, organism-based; settings: in vivo; in short: as §1
[13] = Drug level in beagle dog at 15 mg/kg, po measured after 24 hrs post dose by LC-MS/MS analysis; assay type: ADME, organism-based, Canis lupus familiaris; settings: in vivo, read-out: Drug uptake; in short: as §1
[14] = Selectivity index, ratio of CC50 for cytotoxicity in African green monkey Vero cells to EC50 for Antiviral activity against Coxsackievirus B3 infected in Vero cells; assay type: toxicity, cell-based; settings: read-out: Ratio CC50/EC50
[15] = tested on: Hepatitis C virus; assay: Antiviral activity against HCV GS4.3 infected in human Huh7.5 cells assessed as […] at 0.008 to 1 uM simultaneously treated with viral infection and measured after 72 hrs by Western blot assay; assay type: functional, organism-based; settings: Hepacivirus hominis
[16] = tested on: Hepatitis C virus; assay: Antiviral activity against HCV GS4.3 infected in human Huh7.5 cells assessed as reduction in viral replication at 0.3125 to 5 uM simultaneously treated with viral infection for 4 hrs and measured after 72 hrs by In-Cell Western assay; assay type: functional, organism-based; settings: Hepacivirus hominis; in short: as §2
[17] = tested on: Hepatitis C virus; assay: Antiviral activity against HCV expressing NS5B S282T mutant by qRT-PCR analysis based by Reed-Muench method; assay type: functional, organism-based, Hepacivirus hominis; in short: as §3
[18] = Drug level in Sprague-Dawley rat at 5 mg/kg, iv measured after 72 hrs post dose by LC-MS/MS analysis; assay type: ADME, organism-based; settings: in vivo, read-out: Drug uptake; in short: as §1
[19] = Apparent Volume of distribution in beagle dog at 5 mg/kg, iv measured after 0.08 to 72 hrs post dose by LC-MS/MS analysis; assay type: ADME, organism-based, Canis lupus familiaris; settings: in vivo, read-out: Vz; in short: as §1
[20] = Toxicity in Kunming mouse assessed as effect on body weight at 250 to 1000 mg/kg dosed via single oral gavage and measured on day 7 post treatment; assay type: organism-based; settings: in vivo; in short: as §4
[21] = tested on: Hepatitis C virus; assay: Resistance index, ratio of EC50 for antiviral activity against HCV with glycoprotein E1 F291V mutant infected in human Huh7.5 cells to EC50 for Antiviral activity against HCV with wild type glycoprotein E1 infected in human Huh7.5 cells; assay type: functional, Hepacivirus hominis
In short: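 Huh7.5 cells seeded at 3×10^4/cm² and incubated 24 h, then infected with wild-type or E1 F291V mutant HCV while simultaneously treated with compound in eight-step 1:5 serial dilutions, run in triplicate. Intracellular HCV RNA was read by qRT-PCR at 72 h (2^-ΔCT, normalized to GAPDH). EC50 by Reed & Muench; the index is mutant EC50 over wild-type EC50.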

[22] = Cytotoxicity in human Huh7.5 cells assessed as reduction in cell viability incubated for 96 hrs by MTT assay; assay type: cell-based
In short: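 Huh7.5 cells seeded 24 h before compound addition. Viability read by MTT at 96 h. Eight-step 1:5 serial dilutions in triplicate; CC50 by Reed & Muench; three independent experiments.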

[23] = Half life in Sprague-Dawley rat at 5 mg/kg, iv measured after 0.08 to 72 hrs post dose by LC-MS/MS analysis; assay type: ADME, organism-based; settings: in vivo; in short: as §1

Compound: CN(C)CCN(C)c1ccc(C#N)c(CN2CCN(c3ccc(Cl)cc3)CC2)c1
- CC50 [1]: 22.2 µM
- Tmax [2]: 3.08 h
- concentration at 24 h [3]: 119 ng/mL
- clearance [4]: 79.2 mL/min/kg
- Activity [5]: Active
- bioavailability [6]: 39%
- EC50 [7]: 0.083 to 0.125 µM
- Activity [8]: inactive
- EC50 [9]: 0.0019 µM
- CC50 [10]: 18.4 µM
- MTD at 7 day [11]: > 1000 mg/kg
- clearance [12]: 18.1 mL/min/kg
- concentration at 24 h [13]: 15.6 ng/mL
- selectivity ratio [14]: 3
- Activity [15]: Active
- Activity [16]: Dose-dependent effect
- EC50 [17]: 0.0044 µM
- concentration at 72 h [18]: 9.2 ng/mL
- Vd [19]: 49.2 L/kg
- Activity [20]: Non-Toxic
- Ratio EC50 [21]: 20
- CC50 at 96 h [22]: 12.8 to 14.8 µM
- half-life [23]: 14.3 h
